T cruzi growth-1 = inhibitors of T. cruzi proliferation. T. cruzi beta-gal in NIH3T3, GalScreen luminescence, 90 h. inhibition, % at 8.34 µM. actives 5.9% (n = 77,000). AID 624255;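 active = mean inhibition above about 93%, with at least 55% of replicates each passing it, limit read from the data, passing the limit was not always enough; inconclusive = only one of those two conditions holds; inactive = neither condition holds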
IDH1 R132H inh = inhibitors of human IDH1 R132H; IDH1 R132H reductase, diaphorase/resazurin fluorescence, 60 min; inhibition, % at 10 µM; actives 0.18% (n = 70,000); AID 624101; O75874; in the data active = inhibition above about 34%; inconclusive = no clear call, values can overlap the other calls; inactive = below about 11%
GASC1 inh = inhibitors of human demethylase GASC-1 KDM4C; actives 0.15% (n = 96,000); inhibition, % at 12.5 µM; GST-KDM4C 2-372, H3K9me3 peptide, LANCE TR-FRET; AID 720574; Q9H3R0;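 active = mean replicate inhibition above about 25%, with at least 55% of replicates also reaching it, limit read from the data, passing the limit was not always enough; inconclusive = only one of those two conditions met; inactive = neither condition met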
Target sequence (Q9H3R0 2-372 limits assumed): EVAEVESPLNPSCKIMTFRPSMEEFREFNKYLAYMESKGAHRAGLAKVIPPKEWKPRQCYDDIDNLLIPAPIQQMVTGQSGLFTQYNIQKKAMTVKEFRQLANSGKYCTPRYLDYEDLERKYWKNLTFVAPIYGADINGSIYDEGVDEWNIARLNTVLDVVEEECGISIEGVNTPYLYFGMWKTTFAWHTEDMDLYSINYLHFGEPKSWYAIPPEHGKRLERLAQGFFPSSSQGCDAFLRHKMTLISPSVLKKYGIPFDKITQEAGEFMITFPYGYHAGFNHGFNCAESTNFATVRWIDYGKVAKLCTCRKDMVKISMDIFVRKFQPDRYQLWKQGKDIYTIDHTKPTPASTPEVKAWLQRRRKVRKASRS
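Material: GST-tagged GASC-1 (JMJD2C) catalytic fragment, aa 2-372. Input: enzyme final amount 10 nM. Medium: HEPES buffer, pH 7.5, plus ascorbate. Reagent: H3K9me3 peptide substrate, Fe(II), 2-oxoglutarate. Doses: single dose. Times: reaction 30 min RT, detection step 1 h RT. Measured by: LANCE TR-FRET. Evaluation: Fall in 671/618 emission ratio as inhibition.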
T cruzi growth-2 = Trypanosoma cruzi proliferation inhibition. inhibition, % at 8.35 µM. T. cruzi beta-gal in NIH3T3, GalScreen luminescence, 90 h. actives 72% (n = 5,600). shares compounds with T cruzi growth-1;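 active = mean replicate inhibition above about 95% and at least 55% of replicates individually reaching it, limit read from the data; inconclusive = only one of the two criteria is met; inactive = neither criterion is met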
T cruzi growth-3 = Trypanosoma cruzi proliferation inhibition; actives 21% (n = 5,600); T. cruzi beta-gal in NIH3T3, GalScreen luminescence, 90 h; inhibition, % at 2.09 µM; shares compounds with T cruzi growth-1;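 active = mean inhibition above about 95%, with at least 55% of replicates also reaching it, limit read from the data; inconclusive = meets just one of the two conditions; inactive = meets neither condition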
3T3 cytotox = cytotoxicity in mouse NIH/3T3 fibroblasts | NIH/3T3 viability, CellTiter-Glo ATP luminescence, 90 h | cytotoxicity (signal decrease), % at 8.35 µM | actives 14% (n = 5,600) | shares compounds with T cruzi growth-1;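 active = mean signal decrease across replicates above about 35% based on untreated-well scatter, with enough replicates individually passing, limit read from the data; inconclusive = no rule stated though some were filed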
3T3 cytotox 2 = cytotoxicity in mouse NIH/3T3 fibroblasts; shares compounds with T cruzi growth-1; NIH/3T3 viability, CellTiter-Glo ATP luminescence, 90 h; inhibition, % at 24.9 µM; actives 56% (n = 5,600); AID 651744;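 active = mean loss of cell viability signal at or above a set limit, and enough replicates individually reaching it; inconclusive = meets only the mean limit or only the replicate share; inactive = meets neither condition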
Numbers stand for hits; i = inactive; ? = inconclusive; nt = no result shown; + = active, no number. This is one part of a sample in which hits are shown more often than they occur.

SMILES	T cruzi growth-1	IDH1 R132H inh	GASC1 inh	T cruzi growth-2	T cruzi growth-3	3T3 cytotox	3T3 cytotox 2
C[C@@H]1CN([C@H](C)CO)C(=O)c2cc(C#CCN(C)C)cnc2O[C@H]1CN(C)Cc1ccccc1F	100.9	i	i	i	i	i	i
CO[C@@H](CN(C)S(=O)(=O)c1cccc(Cl)c1)[C@@H](C)CN([C@H](C)CO)S(=O)(=O)c1ccc(Cl)cc1	i	i	i	nt	nt	nt	nt
C[C@@H]1CN([C@H](C)CO)C(=O)c2cc(C3=CCCCC3)cnc2O[C@H]1CN(C)Cc1cccc(F)c1	i	i	i	nt	nt	nt	nt
CC(C)CC#Cc1cnc2c(c1)C(=O)N([C@@H](C)CO)C[C@@H](C)[C@H](CN(C)S(=O)(=O)c1ccccc1)O2	i	i	i	nt	nt	nt	nt
CC1(C)CC(=O)c2cc(C(=O)NCCCN3CCOCC3)c(=O)n(-c3ccccc3)c2C1	nt	i	nt	nt	nt	nt	nt
C[C@@H]1CCCCO[C@@H](CN(C)Cc2ccc(Cl)c(Cl)c2)[C@@H](C)CN([C@@H](C)CO)C(=O)c2cc(NC(=O)Nc3cccc4ccccc34)ccc2O1	124	i	i	96	103	i	i
C[C@@H]1CN([C@H](C)CO)C(=O)c2cccc(NC(=O)CCCCCC(=O)Nc3ccccc3N)c2O[C@H]1CN(C)S(=O)(=O)c1ccc(Cl)cc1	i	nt	i	nt	nt	nt	nt
COc1cccc(CNC(=O)c2cc3c(c(-c4cccc(-c5ccncc5)c4)n2)[C@H](CCO)N([S@@](=O)C(C)(C)C)C3)c1	99.7	i	i	110.0	i	i	52.1
Cc1cc(Cn2ccc(C(F)(F)F)n2)c(C)c(-c2c(C#N)c(N)nc3c2CCCCC3)c1	nt	i	nt	nt	nt	nt	nt
C[C@H](CO)N1C[C@H](C)[C@H](CN(C)Cc2ccccc2)Oc2cc(-c3ccncc3)ccc2S1(=O)=O	i	nt	i	nt	nt	nt	nt
C[C@@H]1CN([C@@H](C)CO)C(=O)c2cc(NS(=O)(=O)c3ccc(Cl)cc3)ccc2O[C@@H](C)CCCCO[C@@H]1CN(C)Cc1ccc(C(F)(F)F)cc1	96	i	i	i	116	i	93
Cc1cc2c(=O)n(Cc3ccco3)c(SCc3cc(=O)[nH][nH]3)nc2s1	nt	i	nt	nt	nt	nt	nt
O=C(CSc1nnc(-c2ccncc2)n1-c1ccc(Cl)cc1)Nc1ccc2cn[nH]c2c1	nt	i	nt	nt	nt	nt	nt
CC(=O)c1ccc(NC(=O)Cn2cnc3c(sc4nc5c(cc43)COC(C)(C)C5)c2=O)cc1	nt	i	nt	nt	nt	nt	nt
C[C@@H]1CCCCO[C@H](CN(C)C(=O)c2ccncc2)[C@H](C)CN([C@H](C)CO)C(=O)c2cc(NC(=O)c3ccccc3)ccc2O1	97	nt	i	i	i	i	i
CN(C)C(=O)c1cccc(-c2ccc3c(c2)[C@H]2[C@H](CCN2C(=O)c2ccccc2)[C@@H](CO)N3C)c1	102	nt	i	100	i	i	i
COc1cccc(/C=C/c2cc(C(F)(F)F)[nH]c(=O)n2)c1OCC(=O)O	nt	i	nt	nt	nt	nt	nt
CC(C)(C)c1ccc(S(=O)(=O)NCC(=O)Nc2ccc3c(c2)OCCO3)cc1	nt	i	nt	nt	nt	nt	nt
C[C@H]1CN([C@@H](C)CO)S(=O)(=O)c2ccc(C#Cc3ccncc3)cc2O[C@@H]1CN(C)S(=O)(=O)c1ccc(F)cc1	i	i	i	nt	nt	nt	nt
COc1ccc(NC(=O)Nc2nn(Cc3c(F)cccc3Cl)cc2Br)c(OC)c1	nt	i	nt	nt	nt	nt	nt
CN1[C@H](C(=O)Nc2ccccc2)[C@@H](CO)[C@@H]2Cn3c(ccc(-c4ccc(F)cc4)c3=O)[C@@H]21	+	nt	i	103	i	i	i
CC1CCc2c(sc3ncnc(SCC(=O)Nc4cccc(Cl)c4Cl)c23)C1 (centres undefined)	nt	i	nt	nt	nt	nt	nt
C[C@@H]1CN([C@H](C)CO)C(=O)c2cc(NC(=O)Nc3ccc(C(F)(F)F)cc3)ccc2O[C@@H](C)CCCCO[C@H]1CN(C)S(=O)(=O)c1ccccc1	97.6	i	i	102.1	109.1	i	i
CC1(C)CC[C@]2(C(=O)O[C@@H]3O[C@H](CO)[C@@H](O)[C@H](O)[C@H]3O)CC[C@]3(C)C(=CCC4[C@@]5(C)CC[C@@H](O[C@@H]6O[C@H](C(=O)O)[C@@H](O[C@@H]7OC[C@@H](O)[C@H](O)[C@H]7O)[C@H](O[C@@H]7OC[C@](O)(CO)[C@H]7O)[C@H]6O)C(C)(C)C5CC[C@]43C)C2C1 (some centres undefined)	nt	i	nt	nt	nt	nt	nt
CCC1(C)Cc2c(sc3nc(SC)nc(SCC(=O)Nc4ccc(C)cc4)c23)CO1 (centres undefined)	nt	i	nt	nt	nt	nt	nt
O=C(C[C@@H]1CC[C@@H]2[C@H](COC[C@@H](O)CN2S(=O)(=O)c2ccc(F)cc2)O1)NCCN1CCCCC1	i	nt	i	nt	nt	nt	nt
O=C(CNS(=O)(=O)c1ccc(Cl)cc1)Nc1ccc(I)cc1	nt	i	nt	nt	nt	nt	nt
O=C(c1ccccc1)N1C(=S)C(c2ccccc2)=NC12CCCC2	nt	i	nt	nt	nt	nt	nt
C/C=C/c1ccc([C@H]2[C@@H](C#N)N(S(=O)(=O)c3cccc(F)c3)[C@H]2CO)cc1	i	nt	i	nt	nt	nt	nt
Cc1cc(-c2ccccc2)nc(SCC(=O)Nc2ccc(OC(F)F)cc2)n1	nt	i	nt	nt	nt	nt	nt
